Test results taken from paper PMC10876062 (Science (New York, N.Y.), 2023).

Assays:
C. albicans hyphae [1] = test: Propidium iodide membrane permeabilization of C. albicans hyphae; assay type: cell-based, Candida albicans
Outline: (§1)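 C. albicans yeast and hyphae were exposed to FITC-tagged test peptide and stained with propidium iodide to read membrane permeabilization. Exposure was in standard antimicrobial peptide assay buffer, in the preferred growth medium (YPD for yeast, RPMI for hyphae), or in buffer plus 2.5% w/v porcine mucus. For hyphae, the assay was repeated with sodium sulfate added as an anionic charge quencher.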

[2] = tested on: C. albicans hyphae on Caco-2 cells; test: C. albicans hyphae-GFP attachment to Caco-2 cells; assay type: cell-based, Candida albicans; settings: 20 μM peptide, 6 hours, confluent Caco-2, vs vehicle
[3] = Mucus vs. aqueous partitioning in vitro across 10 kDa MWCO filter; assay type: physicochemical; settings: 10 kDa MWCO filter separating mucus and aqueous wells
Outline: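 Test peptide was added to either the mucus well or the aqueous well of a pair separated by a 10 kDa MWCO filter. Experiments were run in triplicate and repeated three times, with a t-test for comparison.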

[4] = tested on: representative Gram-positive and -negative bacteria; test: Antimicrobial activity against bacteria; assay type: cell-based; settings: CFUs and O.D. normalized to 0 μM PYY
Outline: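 Gram-positive and Gram-negative bacteria were exposed to a range of test peptide concentrations, with or without mucus, and compared with a magainin-2 reference peptide. Surviving CFUs were normalised to 0 μM peptide, and O.D. growth to wells with 0 μM peptide. Each assay was run in duplicate, three times, and analysed by ANOVA.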

C. albicans yeast [5] = test: Propidium iodide membrane permeabilization of C. albicans yeast; assay type: cell-based, Candida albicans; settings: 30 μM peptide
Outline: as §1

C. albicans hyphae [6] = test: C. albicans hyphal growth; assay type: cell-based, Candida albicans
Outline: (§2)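 C. albicans hyphae were grown in RPMI. They were exposed to the test peptide with or without 2.5% w/v porcine […], alongside scrambled-peptide and magainin-2 controls. Read-outs were respiration by XTT tetrazolium assay, dry weight, biofilm adherence and CFUs. Each assay was run in duplicate, three times.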

C. albicans yeast [7] = test: C. albicans yeast survival; assay type: cell-based, Candida albicans; settings: increasing concentrations, media with or without 2.5% w/v mucin; CFU and O.D.
Outline: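 C. albicans yeast were grown in YPD. They were exposed to the test peptide with or without 2.5% w/v porcine […], alongside scrambled-peptide and magainin-2 controls. Survival was read as CFUs and growth as optical density. Each assay was run in duplicate, three times.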

C. albicans hyphae [8] = test: C. albicans hyphal respiration; assay type: cell-based, Candida albicans; settings: XTT assay; increasing concentrations, with or without 2.5% w/v mucin
Outline: as §2

For “PYY1–36 - fluorescein isothiocyanate (FITC) tagged peptide: FITC tagged PYY1–36”, the “Co-localization of tagged peptide with PI signal” value (C. albicans hyphae [1]; FITC-tagged peptide, fluorescence microscopy) was “co-localized with the PI signal within hyphae”.
With “PYY1–36: unmodified, full length peptide YY expressed by Paneth cells” the “Numbers of hyphae attached to Caco-2 cells” value [2] was “significantly reduced”, the “Partitioning between mucus and aqueous compartments” value [3] was “preferentially partitions into mucus” and the “Concentration at which permeabilization of hyphae was observed (PI)” value (C. albicans hyphae [1]; hyphae induced in presence of 2.5% w/v porcine mucin, propidium iodide) was 30 µM. For the same substance, the “Peptide-induced permeability (PI) in presence of sodium sulfate” value (C. albicans hyphae [1]; sodium sulfate as anionic quencher of cationic charge) was “reduced”, the “Antimicrobial activity against Gram-positive and -negative bacteria” value [4] was “less activity compared with more effective magainin-2” and the “Permeabilization of yeast (PI)” value (C. albicans yeast [5]) was “unaffected”. The “Shape of dose-response in biofilm and colony forming units” value (C. albicans hyphae [6]; 2.5% w/v mucin present) was “sigmoidal dose-response curve”, the “Concentration of peak effect (biphasic dose-response)” value (C. albicans hyphae [6]; aqueous (RPMI) buffer) was ~ 30 μM and the “Concentration of loss of activity (biphasic dose-response)” value (C. albicans hyphae [6]; aqueous (RPMI) buffer, attributed to self-aggregation) was 100 µM. For the same substance, the “Concentration at which biofilm formation was significantly reduced” value (C. albicans hyphae [6]; aqueous conditions, biofilm adherence) was 20 to 50 µM, the “Concentration at which hyphal growth was significantly reduced” value (C. albicans hyphae [6]; aqueous conditions, dry weight) was 20 to 50 µM and the “Effect on yeast numbers or density” value (C. albicans yeast [7]) was “did not affect”. The “Effect on hyphal respiration” value (C. albicans hyphae [8]) was “decrease in hyphal respiration”.
In the case of “PYY3–36: circulating endocrine form, formed by removal of two N-terminal amino acids by DPP-IV [reference compound]”, the “Permeabilization / disruption of hyphae (PI), in words” value (C. albicans hyphae [1]; propidium iodide, compared with PYY1–36 (native L-isoform)) is reported as “Less pronounced permeabilization”, the Effect on biofilm (C. albicans hyphae [6]; biofilm adherence) is reported as “No differences” and the “Effect on hyphal respiration” value (C. albicans hyphae [8]) is reported as “less activity”.
In the case of magainin-2 [reference compound], the “Antimicrobial activity against Gram-positive and -negative bacteria” value [4] is reported as “more effective”.
